ChEMBL document CHEMBL1142735, “Discovery of a new series of centrally active tricyclic isoxazoles combining serotonin (5-HT) reuptake inhibition with alpha2-adrenoceptor blocking activity” (J Med Chem, 2005)

What was measured:
Rattus norvegicus [1] = assay: Effective dose for reversal of medetomidine-Induced loss of righting was determined by oral administration; type: functional
Method in brief: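 Oral pretreatment of overnight-fasted male Wistar rats (200-250 g), then medetomidine 0.10 mg/kg iv (reversal means no loss of righting) or pCA 5 mg/kg sc (excitation scored 0-3 over 15 min from 45 min after pCA; inhibition means score <2). Doses taken from a geometric series.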

[2] = target: T1, Sodium-dependent serotonin transporter (Homo sapiens, UniProt P31645); assay: Inhibition of [3H]- paroxetine binding to 5-HTT receptor, serotonin transporter
Method in brief: (§1)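 Human platelet membranes (50 µg protein) in 50 mM Tris-HCl pH 7.4 with 120 mM NaCl and 5 mM KCl. Competition against [3H]paroxetine (0.5 nM), 60 min at 25 °C. Nonspecific binding defined with imipramine (1 µM). Filtration over 0.1% PEI-presoaked GF/B, washed with incubation buffer. Sigmoidal fit of specific binding; Ki via Cheng-Prusoff.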

[3] = target: T1, Sodium-dependent serotonin transporter; assay: Binding affinity for serotonin transporter; type: functional, Rattus norvegicus; method in brief: as §1
[4] = target: T2, Alpha-2C adrenergic receptor (Homo sapiens, UniProt P18825); assay: Binding affinity for alpha-2C-adrenergic receptor
T2 sequence (P18825 whole entry): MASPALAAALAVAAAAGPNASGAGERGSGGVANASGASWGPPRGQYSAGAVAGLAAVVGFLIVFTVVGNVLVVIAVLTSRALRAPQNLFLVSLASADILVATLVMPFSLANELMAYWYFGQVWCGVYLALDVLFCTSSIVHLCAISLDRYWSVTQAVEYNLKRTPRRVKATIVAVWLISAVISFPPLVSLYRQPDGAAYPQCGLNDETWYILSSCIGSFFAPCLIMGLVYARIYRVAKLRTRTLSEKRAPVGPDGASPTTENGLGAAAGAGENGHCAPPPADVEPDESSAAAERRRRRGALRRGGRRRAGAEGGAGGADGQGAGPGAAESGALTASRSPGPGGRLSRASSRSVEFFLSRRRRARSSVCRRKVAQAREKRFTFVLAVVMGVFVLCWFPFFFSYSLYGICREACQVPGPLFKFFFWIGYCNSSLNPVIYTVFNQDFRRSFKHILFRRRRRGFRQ
Method in brief: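 Human alpha2C receptor stably expressed in CHO cell membranes (5-10 µg protein) in 25 mM glycylglycine, pH 7.6. Competition against [3H]rauwolscine (1 nM), 30 min at 25 °C. Nonspecific binding defined with spiroxatrine (1 µM). Rapid filtration over GF/B, washed with ice-cold 50 mM Tris-HCl pH 8.0, scintillation counting. Sigmoidal curves fitted; Ki by Cheng-Prusoff.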

Rattus norvegicus [5] = assay: Effective dose for antagonism ofpCA-Induced excitation was determined by subcutaneous administration; type: functional; conditions: sc
Method in brief: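 Male Wistar rats (200-250 g), fasted overnight, given test compound or solvent sc before challenge. Loss of righting induced by medetomidine 0.10 mg/kg iv; reversal means no loss of righting. Excitation induced by pCA 5 mg/10 mL/kg sc and scored 0-3 over 15 min starting 45 min after pCA; inhibition means score <2.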

T1 sequence (P31645 whole entry): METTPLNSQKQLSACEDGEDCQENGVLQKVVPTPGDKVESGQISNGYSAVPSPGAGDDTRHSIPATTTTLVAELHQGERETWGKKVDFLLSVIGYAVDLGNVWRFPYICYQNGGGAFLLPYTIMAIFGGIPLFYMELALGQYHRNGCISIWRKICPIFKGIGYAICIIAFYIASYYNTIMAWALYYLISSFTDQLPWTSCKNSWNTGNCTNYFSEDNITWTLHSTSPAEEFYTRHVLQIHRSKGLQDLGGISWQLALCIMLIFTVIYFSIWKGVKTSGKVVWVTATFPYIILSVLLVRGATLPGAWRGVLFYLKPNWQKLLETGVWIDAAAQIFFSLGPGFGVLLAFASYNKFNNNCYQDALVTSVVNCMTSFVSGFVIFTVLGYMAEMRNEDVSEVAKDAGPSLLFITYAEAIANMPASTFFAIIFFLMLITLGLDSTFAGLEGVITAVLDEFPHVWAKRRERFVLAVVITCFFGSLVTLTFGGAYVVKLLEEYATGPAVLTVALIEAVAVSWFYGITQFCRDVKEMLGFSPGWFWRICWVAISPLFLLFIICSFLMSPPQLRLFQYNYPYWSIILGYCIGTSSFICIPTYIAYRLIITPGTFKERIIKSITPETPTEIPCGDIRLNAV

## COc1cc2c(cc1OC)C1=NO[C@@H](CN3CCN(C/C=C/c4ccccc4)CC3)[C@@H]1CO2
Rattus norvegicus [1]
  ED50: 1.3 mg/kg
[2]
  Ki: 1.2 nM

## COc1cc2c(cc1OC)C1=NO[C@@H](CN3CCN(C/C(C)=C/c4ccccc4)CC3)[C@@H]1CO2
Rattus norvegicus [1]
  ED50: 0.63 mg/kg

## COc1cc2c(cc1OC)C1=NO[C@@H](CN3CCN(Cc4ccc5ccccc5c4)CC3)[C@@H]1CO2
[3]
  Ki: 1.7 nM
[4]
  Ki: 3.1 nM
[2]
  Ki: 1.7 nM
Rattus norvegicus [5]
  ED50: 0.08 mg/kg

## COc1cc2c(cc1OC)C1=NO[C@@H](CN3CCN(C/C=C(\C)c4ccccc4)CC3)[C@@H]1CO2
[3]
  Ki: 10 nM
[4]
  Ki: 0.6 nM
